Assay outcomes as filed in PubChem BioAssay.
NSD2 HMT inh – NSD2 histone methyltransferase inhibitors, primary screen, biochemical, AlphaScreen, single concentration, set 2; Histone-lysine N-methyltransferase NSD2 (Homo sapiens), O96028; NSD2 peptide methylation, 120 min; inhibition, % at 12.5 µM; 310,000 compounds, 0.54% hits; AID 743445, 2014; in the data active = inhibition above about 50%
MLL AF4-AF9 inh – inhibitors of AF4 peptide binding to AF9, primary screen, biochemical, AlphaScreen, biotin-AF4 peptide, FLAG-AF9, single point; Protein AF-9 (Homo sapiens), P42568; inhibition, % at 10 µM; 350,000 compounds, 0.47% hits; AID 651704, 2012;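 active = every replicate reaching a set inhibition limit, whatever the replicate mean, cut at about 25% in these data; inconclusive = mean inhibition reaches that limit but some replicates miss it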
FN deposition inh – inhibitors of fibronectin matrix deposition, primary screen, AH1F cells, Alexa488-fibronectin fluorescence, plate reader. AH1F fibroblasts, overnight. inhibition, % at 12.6 µM. 350,000 compounds, 0.086% hits;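 active = mean inhibition across replicates of 30% or more, regardless of how many single replicates reach that level; inconclusive = mean under 30% yet at least half of replicates reach 30%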
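Test system: AH1F fibroblast monolayer depositing Alexa488-labelled fibronectin into matrix. Input: 10000 cells per well. Technique: fluorescence, ex 485 nm, em 525 nm. Buffer or medium: DMEM plus 2% serum, read in PBS. Timing: 1 h cell adhesion before compound, then overnight fibronectin incubation. Compound: single dose, pinned. Read-out basis: inhibition from reduced deposited-fibronectin fluorescence.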
RAD54 inh – inhibitors of human RAD54 branch migration, primary screen, biochemical, fluorescence, single point; inhibition, % at 10.4 µM; DNA repair and recombination protein RAD54-like (Homo sapiens), Q92698; 360,000 compounds, 0.14% hits; RAD54 Holliday junction branch migration, FAM/BHQ fluorescence;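 active = mean normalized replicate activity at least 40 and at least half of replicates scoring 40 or more; inconclusive = only one of the two criteria met; inactive = mean below 40 and under half of replicates reaching 40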;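 note: inhibitors cause a drop in the FAM fluorescence signal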
Target sequence (Q92698 whole entry, looked up): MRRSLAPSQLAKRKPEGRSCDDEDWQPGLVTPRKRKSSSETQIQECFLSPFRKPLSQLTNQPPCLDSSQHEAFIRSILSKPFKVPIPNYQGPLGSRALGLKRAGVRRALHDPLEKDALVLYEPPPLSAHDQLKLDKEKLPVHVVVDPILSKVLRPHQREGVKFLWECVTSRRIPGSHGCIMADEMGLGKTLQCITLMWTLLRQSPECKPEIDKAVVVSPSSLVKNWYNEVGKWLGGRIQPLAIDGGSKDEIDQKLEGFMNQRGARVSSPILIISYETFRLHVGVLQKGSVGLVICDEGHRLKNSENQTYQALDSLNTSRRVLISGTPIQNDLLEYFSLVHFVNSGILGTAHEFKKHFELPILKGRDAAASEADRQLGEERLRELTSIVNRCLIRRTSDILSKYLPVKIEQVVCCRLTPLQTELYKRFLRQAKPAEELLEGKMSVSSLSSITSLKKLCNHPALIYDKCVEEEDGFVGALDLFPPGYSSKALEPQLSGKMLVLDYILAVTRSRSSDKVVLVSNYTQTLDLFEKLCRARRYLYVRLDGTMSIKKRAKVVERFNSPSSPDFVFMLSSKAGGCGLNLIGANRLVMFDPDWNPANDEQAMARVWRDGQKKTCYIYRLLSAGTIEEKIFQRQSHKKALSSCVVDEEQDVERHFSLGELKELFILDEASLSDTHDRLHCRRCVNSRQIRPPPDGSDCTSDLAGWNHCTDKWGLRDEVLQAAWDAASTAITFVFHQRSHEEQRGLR
RAD52 inh – RAD52 DNA annealing inhibitors, primary screen, biochemical, FRET, single point, set 2 | inhibition, % at 18.7 µM | AID 651710, 2012 | recombinant RAD52 DNA annealing, FRET fluorescence | 360,000 compounds, 0.46% hits;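 active = every replicate showing at least 50% inhibition; inconclusive = mean inhibition at least 50% but not in every replicate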
Glyco luc inh – increase of ERlucT glycosylation luciferase signal, primary screen, N-linked glycosylation inhibitor project, D54 ERlucT cells, luminescence, set 2; D54 ERlucT glycosylation luciferase reporter, 24 h; percent of 100 nM tunicamycin response; AID 588692, 2011; reporter increase, % at 12.5 µM; 360,000 compounds, 0.23% hits;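 active = mean luciferase reporter signal, scaled so untreated is 0 and the glycosylation-blocking control 100, at or above a set limit in every replicate; inconclusive = mean reaches the limit but not every replicate does; inactive = mean below the limit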;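 note: luciferase carries N-glycosylation sites so blocking glycosylation raises the light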
Large screens that a line does not name were inactive; ! = not active in a repeat. Shown are actives, neighbours in structure and some others; about 1.2% of the full set was active somewhere.

O=C(Nc1ccccc1N1CCOCC1)c1cccc(F)c1	none
COc1ccccc1C(C)Nc1ccc(S(=O)(=O)N2CCN(C)CC2)cc1[N+](=O)[O-] (centres undefined)	MLL AF4-AF9 inh 28
CC(=O)Nc1cccc(NC(=O)CSc2ncc(C(=O)Nc3ccccc3)c(=O)n2C)c1	none (no result: RAD54 inh)
O=C(c1cccnc1)N1CC(=O)N2[C@H](CO)[C@@H](c3ccc(/C=C/c4ccccc4)cc3)[C@H]2C1	MLL AF4-AF9 inh 27.2 (no result: NSD2 HMT inh, FN deposition inh, RAD54 inh, Glyco luc inh)
CSc1ccc(/C=N/Nc2cccc(C(=O)O)c2)cc1	NSD2 HMT inh 99 (no result: MLL AF4-AF9 inh, FN deposition inh, RAD54 inh, RAD52 inh)
Cc1nc2scc(C)n2c(=O)c1S(=O)(=O)N1CCN(c2ccccc2)CC1	none (no result: RAD54 inh)
COc1ccc(C#Cc2ccc3c(c2)[C@]2(C(=O)N3)[C@H](C(=O)N3CCN(c4ncccn4)CC3)[C@H]3C(=O)O[C@H](c4ccccc4)[C@H](c4ccccc4)N3[C@@H]2c2ccc(O)cc2)cc1	none (no result: NSD2 HMT inh, FN deposition inh, Glyco luc inh)
CO[C@H]1CN(C)C(=O)c2cc(NC(C)=O)ccc2OC[C@@H](C)N(C(=O)CN2CCOCC2)C[C@H]1C	FN deposition inh 31 (no result: NSD2 HMT inh, Glyco luc inh)
CC(Oc1cccc(Cl)c1)C(=O)NNC(=O)c1cccnc1 (centres undefined)	FN deposition inh 31
O=C(C[C@@H]1CC[C@@H]2[C@H](COC[C@H](O)CN2S(=O)(=O)c2ccc(F)cc2)O1)NCC1CCCCC1	none (no result: NSD2 HMT inh, Glyco luc inh)
CCCc1cn(CC[C@H]2CC[C@H](NC(=O)C3CCOCC3)[C@@H](CO)O2)nn1	none (no result: NSD2 HMT inh, Glyco luc inh)
COc1ccc(NC(=O)Nc2ccc3c(c2)C(=O)N([C@H](C)CO)C[C@H](C)[C@@H](CN(C)Cc2ccccc2)OCCCC[C@@H](C)O3)cc1	none (no result: NSD2 HMT inh, Glyco luc inh)
Cc1ccc(-c2nnn(CC(=O)Nc3ccc(S(=O)(=O)N4CCC(C)CC4)cc3)n2)cc1	none (no result: MLL AF4-AF9 inh, FN deposition inh, RAD52 inh)
CCOc1ccc(-n2c(C)cc(C(=O)CCl)c2C)cc1	Glyco luc inh 41
C[C@@H]1CN([C@@H](C)CO)C(=O)Cc2cc(NC(=O)Nc3ccc(C(F)(F)F)cc3)ccc2O[C@@H]1CN(C)Cc1ccncc1	none (no result: NSD2 HMT inh, FN deposition inh, Glyco luc inh)
COc1ccc(NC(=O)c2cccc(NC(=O)c3ccco3)c2)cc1	none (no result: MLL AF4-AF9 inh, FN deposition inh, RAD54 inh, RAD52 inh, Glyco luc inh)
C=CCn1c(SCC(=O)c2ccc(O)c(O)c2)nnc1-c1ccccc1OC	none (no result: NSD2 HMT inh)
Cc1ccnc(NC(c2ccccc2)c2ccc3cccnc3c2O)c1 (centres undefined)	MLL AF4-AF9 inh 29
C(=C\c1ccc(C2[C@@H]3CN(Cc4cccnc4)C[C@H]2N3)cc1)/c1ccccc1 (some centres undefined)	MLL AF4-AF9 inh 33, RAD52 inh 70! (no result: NSD2 HMT inh, RAD54 inh, Glyco luc inh)
CN(C)C(=O)C[C@@H]1C[C@H]2c3cc(NS(=O)(=O)c4ccccc4)ccc3O[C@H]2[C@H](CO)O1	none (no result: NSD2 HMT inh, Glyco luc inh)
O=C(C[C@H]1CC[C@@H]2[C@H](COC[C@@H](O)CN2Cc2ccc(Cl)cc2)O1)NCc1cccc(F)c1	none (no result: NSD2 HMT inh, MLL AF4-AF9 inh, RAD52 inh, Glyco luc inh)
FC(F)(F)CN1C[C@@H]2C(c3ccccc3)[C@H](C1)N2CC(F)(F)F (some centres undefined)	none (no result: NSD2 HMT inh, MLL AF4-AF9 inh, RAD54 inh, RAD52 inh, Glyco luc inh)
COc1ccc(N2c3ccccc3CN(Cc3ccccc3)[C@@H](C)[C@H]2Cc2cccnc2)cc1	MLL AF4-AF9 inh 25.3 (no result: NSD2 HMT inh)
COc1cc2c(cc1OC)-c1c(OC)c(OC)cc3ccnc(c13)C2=O	RAD54 inh 88.2 (no result: NSD2 HMT inh)
CN1CCN(Cc2cc(COCc3ccccc3)c3cccnc3c2O)CC1	none (no result: NSD2 HMT inh, MLL AF4-AF9 inh, RAD52 inh)
O=C(Nc1ccc(F)cc1)N1C[C@@H]2N[C@H](C1)C2c1ccc(-c2ccccc2F)cc1 (some centres undefined)	RAD52 inh 55! (no result: NSD2 HMT inh, RAD54 inh, Glyco luc inh)
COc1ccccc1-c1ccc2c(c1)O[C@@H](CN(C)S(=O)(=O)c1ccc(F)cc1)[C@@H](C)CN([C@@H](C)CO)S2(=O)=O	none (no result: NSD2 HMT inh, FN deposition inh, Glyco luc inh)
C[C@@H]1CN([C@H](C)CO)C(=O)c2cc(NS(=O)(=O)c3ccccc3)ccc2O[C@@H]1CN(C)Cc1ccc(C(=O)O)cc1	none (no result: NSD2 HMT inh, FN deposition inh, Glyco luc inh)
COc1cccc(NC(=O)Nc2ccc3c(c2)C(=O)N(C)C[C@H](OC)[C@@H](C)CN(C)[C@H](C)CO3)c1	RAD52 inh 94 (no result: NSD2 HMT inh, Glyco luc inh)
COc1cc(CNC(C)c2ccccc2)cc(Br)c1OCc1ccccc1 (centres undefined)	none
